Reference: ChEMBL document CHEMBL1155664, “New carbazole alkaloids from Clausena anisata with antitumor promoting activity” (J Nat Prod, 2000)

What was measured:
Assay type in all cases: cell-based
[1] = test system: Raji; assay: Inhibition of 12-O-tetradecanoylphorbol-13-acetate-induced EBV-early antigen activation in human Raji cells assessed as EA activation at 32 nmol relative to 12-O-tetradecanoylphorbol-13-acetate; design: scale not given: the % may be the effect or the level left; details: human gammaherpesvirus 4
Procedure, shortened: (§1)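 Raji cells induced with TPA (32 pmol = 20 ng/mL) plus compound at 10, 100, 500 or 1000 mol ratio/TPA (0.32, 3.2, 16, 32 nmol). EBV early antigen activation expressed as % of the TPA-only positive control (100%), given with S.D. Results count only where Raji viability stays at or above 60% at 2 days.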

[2] = test system: Raji; assay: Inhibition of 12-O-tetradecanoylphorbol-13-acetate-induced EBV-early antigen activation in human Raji cells assessed as EA activation at 16 nmol relative to 12-O-tetradecanoylphorbol-13-acetate; design: scale not given: the % may be the effect or the level left; details: human gammaherpesvirus 4; procedure, shortened: as §1
[3] = test system: Raji; assay: Inhibition of 12-O-tetradecanoylphorbol-13-acetate-induced EBV-early antigen activation in human Raji cells assessed as EA activation at 3.2 nmol relative to 12-O-tetradecanoylphorbol-13-acetate; design: scale not given: the % may be the effect or the level left; details: human gammaherpesvirus 4; procedure, shortened: as §1
[4] = test system: Raji; assay: Inhibition of 12-O-tetradecanoylphorbol-13-acetate-induced EBV-early antigen activation in human Raji cells assessed as EA activation at 0.32 nmol relative to 12-O-tetradecanoylphorbol-13-acetate; design: scale not given: the % may be the effect or the level left; details: human gammaherpesvirus 4; procedure, shortened: as §1
[5] = Cytotoxicity against human Raji cells assessed as cell viability at 32 nmol by trypan blue assay; details: read-out: Activity
Procedure, shortened: (§2)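 Raji cells treated with compound together with TPA (32 pmol, 20 ng/mL) at mole ratios to TPA of 10, 100, 500 or 1000 (0.32, 3.2, 16, 32 nmol). Viability determined by trypan blue staining 2 days after treatment. At least 60% viability is needed for the EBV-EA result to be valid.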

[6] = Cytotoxicity against human Raji cells assessed as cell viability at 16 nmol by trypan blue assay; details: read-out: Activity; procedure, shortened: as §2
[7] = Cytotoxicity against human Raji cells assessed as cell viability at 3.2 nmol by trypan blue assay; details: read-out: Activity; procedure, shortened: as §2
[8] = Cytotoxicity against human Raji cells assessed as cell viability at 0.32 nmol by trypan blue assay; details: read-out: Activity; procedure, shortened: as §2

| SMILES | Activity [1] | Activity [2] | Activity [3] | Activity [4] | viability at 32 nmol [5] | viability at 16 nmol [6] | viability at 3.2 nmol [7] | viability at 0.32 nmol [8] |
| --- | --- | --- | --- | --- | --- | --- | --- | --- |
| COC(=O)c1ccc2[nH]c3ccccc3c2c1 | 21.7% | 46.3% | 81.4% | 100% | 60% | > 80% | > 80% | > 80% |
| C=C(C)C1Cc2c(cc(O)c3[nH]c4ccccc4c23)C(=O)O1 (configuration not stated) [CLAUSAMINE A] | 15.4% | 28.3% | 73.7% | 95.5% | 60% | 70% | > 80% | > 80% |
| C=C(C)C1Cc2c(cc(OC)c3[nH]c4ccccc4c23)C(=O)O1 (configuration not stated) [CLAUSAMINE B] | 18.3% | 39.2% | 78.2% | 100% | 60% | 70% | > 80% | > 80% |
| COc1cc2c(c3c1[nH]c1ccccc13)CC(C(C)(C)O)OC2=O (configuration not stated) [CLAUSAMINE C] | 12.4% | 27.2% | 72% | 92.3% | 60% | 70% | > 80% | > 80% |
| COC(=O)c1cc(OC)c2[nH]c3ccccc3c2c1CC=C(C)C [CLAUSAMINE] | 18.2% | 34.2% | 66% | 92.3% | 60% | 70% | > 80% | > 80% |
| COC(=O)c1cc(O)c2[nH]c3ccccc3c2c1 [CLAUSINE E] | 27.4% | 42.4% | 74.6% | 100% | 60% | > 80% | > 80% | > 80% |
| COC(=O)c1cc(O)c2[nH]c3ccccc3c2c1CC=C(C)C [CLAUSINE F] | 20.2% | 37.5% | 69.8% | 94.6% | 60% | > 80% | > 80% | > 80% |
| COc1cc(C=O)c(CC=C(C)C)c2c1[nH]c1ccccc12 [EKEBERGININE] | 10.5% | 22.4% | 63.5% | 90.3% | 60% | > 80% | > 80% | > 80% |
| O=Cc1cc(O)c2[nH]c3ccccc3c2c1 [O-DEMETHYLMURRAYANINE] | 25.2% | 40.3% | 69.4% | 100% | 60% | > 80% | > 80% | > 80% |
